This is a sample that favours compounds with a hit; in the whole collection about 27% have one here.
CYP2C9 inh: blocks human cytochrome P450 2C9; P11712; CYP2C9 Supersomes, luciferin-H conversion, luminescence; inhibition, % at 5 µM; 20% of 96,000 active; AID 777;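 active means blocking of liver enzyme CYP2C9 beyond about 50% at 5 µM, limit read from the data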
Cav32 inh: inhibitors of human Cav3.2 T-type calcium channel. 4% of 100,000 active. Cav3.2-expressing cells, Fluo-4 calcium fluorescence FDSS; stronger effect = lower value. O95180. B-score at 10 µM;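 active means single-dose well whose peak fluorescence ratio is a statistical outlier from its plate by either plate-standardised score or position-corrected B-score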
CYP2C19 inhib: human CYP2C19 inhibition; P33261; CYP2C19 Supersomes, luciferin-H EGE luminescence, 30 min; inhibition, % at 5 µM; 21% of 96,000 active; AID 778;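 active means CYP2C19 inhibition above a set limit at 5 µM in the primary screen, cut at about 50% in these data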;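 further: plate controls were negative control wells for no effect and 2.5 mM tranylcypromine positive control for full effect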
Target sequence (P33261 whole entry, looked up): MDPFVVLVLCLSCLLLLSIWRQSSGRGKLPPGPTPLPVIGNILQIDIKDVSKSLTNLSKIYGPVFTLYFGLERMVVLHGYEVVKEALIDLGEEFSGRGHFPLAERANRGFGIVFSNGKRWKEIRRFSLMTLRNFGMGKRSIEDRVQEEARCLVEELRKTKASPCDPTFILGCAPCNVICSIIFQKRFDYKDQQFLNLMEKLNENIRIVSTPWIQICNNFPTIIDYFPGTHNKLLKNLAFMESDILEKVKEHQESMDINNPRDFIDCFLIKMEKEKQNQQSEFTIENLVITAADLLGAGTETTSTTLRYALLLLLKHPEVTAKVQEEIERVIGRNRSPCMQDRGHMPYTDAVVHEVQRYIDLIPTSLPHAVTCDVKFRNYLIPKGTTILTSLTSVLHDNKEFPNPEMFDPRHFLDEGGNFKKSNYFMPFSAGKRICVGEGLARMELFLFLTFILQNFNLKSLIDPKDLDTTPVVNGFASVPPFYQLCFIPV
CYP2C19 activ: cytochrome P450 2C19 (human) activation; recombinant CYP2C19, luciferin-H EGE luminescence; stronger effect = higher value; 0 = fully inhibited enzyme, 1 = untreated enzyme; activation factor at 5 µM; 96,000 tested, under 10 active;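 active means activation factor of at least 2 at 5 µM in the primary screen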;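 further: 0 = wells with 2.5 mM tranylcypromine and 1 = vehicle-only wells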
HIV Rev-RRE inh: inhibitors of HIV-1 Rev-RRE RNA interaction; 0.79% of 97,000 active; Rev peptide-RRE RNA binding, FRET; inhibition, % at 8 µM; P05866; AID 704;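 active means inhibition above the screen-wide mean plus 3 SD, cut at about 35% in these data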;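 further: 0% = median DMSO wells and 100% = median Neomycin B control wells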
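assay system = Cy5-tagged RRE RNA duplex with fluorescein-tagged Rev peptide | incubation = 5 + 15 min at 25 °C | also added = labelled Rev peptide | measure = % inhibition of FRET ratio versus controls | benchmarks = DMSO wells as 0% and neomycin B wells as 100% inhibition | measured by = FRET fluorescence readout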
CYP2C9 activ: CYP2C9 (human) activation; P11712; recombinant CYP2C9, luciferin-H conversion, luminescence; stronger effect = higher value; factor 1 = untreated enzyme, 0 = blocked; activation factor at 5 µM; 1.4% of 96,000 active; AID 1024;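 active means activation factor of 2 or more for CYP2C9 at a 5 µM dose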;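 further: 0 = sulfaphenazole-blocked wells and 1 = vehicle-only wells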
Active calls of the source: *; x = no result given.

SMILES	CYP2C9 inh	Cav32 inh	CYP2C19 inhib	CYP2C19 activ	HIV Rev-RRE inh	CYP2C9 activ
CC(C)=C1SC(N2CCOCC2)=NC1=O	-10.1	1.18	-9.3	1.1	0.5	1.1
Cc1ccc(-c2nnc(SCC(=O)N3CC(C)CC(C)C3)o2)cc1C (stereo unspecified)	x	-3.33	x	x	x	x
Cc1ccc(CNn2cnnc2SCC(=O)NC(C)(C)C)cc1	8.5	1.25	13.9	0.9	2.1	0.9
COc1cccc(NC(=O)CNC(=O)c2cccs2)c1	28.4	0.00325	46.9	0.5	3.1	0.7
COCCOCC(O)CN1CCN(c2ccc(C)cc2)CC1 (stereo unspecified)	3.3	-0.596	7.5	0.9	2.0	1
COc1cccc(C(=O)/C=C/c2ccc(SC)cc2)c1	39.7	0.204	92.2*	0.1	12.4	0.6
CCOC(=O)c1cccc(NC(=O)Cn2cnc3c2c(=O)n(C)c(=O)n3C)c1	72.5*	x	35.3	0.6	4.4	0.3
COCCNC(=O)CSc1nc2cc3c(cc2c(=O)n1Cc1ccco1)OCO3	53.3*	-0.176	93.3*	0.1	-3.3	0.5
COC(=O)CNC(=O)c1ccccc1	x	1.01	x	x	x	x
CCC1Oc2ccc(C)cc2N(CC(=O)N(Cc2ccncc2)Cc2ccco2)C1=O (stereo unspecified)	x	-1.43	x	x	5.8	x
CCOC(=O)N1CCC(n2c(=S)[nH]c3ccccc3c2=O)CC1	81.1*	x	13.9	0.9	0.4	0.2
CCn1c(SCC(=O)NCc2ccco2)nc2c(c1=O)SC(C)C2 (stereo unspecified)	27.5	-0.0475	-6.9	1.1	3.6	0.7
Cc1nn(CC(=O)Nc2ccc3c(c2)nc(CN2CCCC2)n3C)c(=O)c2ccccc12	20.5	0.672	13.3	0.9	-1.2	0.8
CS(=O)(=O)N(CC(=O)N1CCCC1)c1cccc(Cl)c1	6.4	x	56.8*	0.4	x	0.9
Cc1ccc(NC(=O)c2nc[nH]c2C(=O)N2CCN(c3ccccc3)CC2)cc1	x	1.02	x	x	x	x
O=C(CCNS(=O)(=O)c1ccc(Cl)cc1)N1CCC2(O)CCCCC2C1 (stereo unspecified)	15.9	0.112	-8.9	1.1	1.6	0.8
COc1cccc(-c2ccc(=O)n(CC(=O)NCCN3CCOCC3)n2)c1	x	-1.75	x	x	1.9	x
Cc1ccc(C2=Nc3ccccc3N=C(c3ccco3)C2)c(O)c1	19.7	-0.337	-11.5	1.1	-4.0	0.8
COc1ccccc1S(=O)(=O)Nc1cccc(-c2nnc3n2CCCCC3)c1	12.3	2.05	7.9	0.9	5.9	0.9
O=C(Nc1nc2c(s1)COc1ccccc1-2)c1cccs1	62.8*	-2.22	36.2	0.6	5.9	0.4
CC1=C(C(=O)OCc2ccccc2)C(c2ccco2)C2=C(CC(C)(C)CC2=O)N1 (stereo unspecified)	67.4*	x	62.7*	0.4	1.4	0.3
Cc1noc2c1C(c1ccc(N(C)C)cc1)C1=C(CC(C)(C)CC1=O)N2 (stereo unspecified)	20.5	0.472	76.2*	0.2	-3.1	0.8
O=C(CN1CCN(S(=O)(=O)c2ccc(Br)cc2)CC1)Nc1ccc2c(c1)OCO2	62.7*	x	80.8*	0.2	3.7	0.4
CN(C(=O)c1cc2sccc2n1C)C1CCCCC1	21.4	-0.372	73.9*	0.3	5.2	0.8
O=C(O)CCNC(=O)c1ccc(Br)o1	-7.8	-0.284	-10.2	1.1	x	1.1
SMILES	CYP2C9 inh	Cav32 inh	CYP2C19 inhib	CYP2C19 activ	HIV Rev-RRE inh	CYP2C9 activ
CCOC(=O)Cn1c(=NC(=O)CSC(C)=O)sc2cc(OC)ccc21	16.7	-10.1*	10.2	0.9	6.0	0.8
Cc1csc(NC(=O)CSc2nnc(-c3ccoc3C)n2Cc2ccco2)n1	88.5*	-0.871	85.0*	0.2	8.4	0.1
Cc1ccc(S(=O)(=O)n2ccnc2)cc1C	-20.0	0.47	-7.4	1.1	x	1.2
O=S(=O)(c1ccc(Br)cc1)N1CCn2c(nc3ccccc32)C1	8.4	0.0214	2.2	1	-0.7	0.9
COC(=O)c1ccccc1NC(=O)N1CCN(C(=O)c2ccco2)CC1	1.0	x	52.1*	0.5	x	1
c1ccc(Oc2cccc(OCCCn3cncn3)c2)cc1	93.7*	-0.884	99.5*	0	10.2	0.1
O=C(COC(=O)CCNS(=O)(=O)c1ccc2c(c1)OCCO2)NC1CCCc2ccccc21 (stereo unspecified)	-18.5	-0.565	62.0*	0.4	x	1.2
